Measured values as given in article PMC9545559 (International Journal of Cancer, 2022).

Columns and labels:
Format in all cases: in vivo, human
[1] = test system: patients with untreated locally advanced or metastatic PDAC; assay: Phase II safety and adverse events; settings: for patients with dose reduced due to occurrence of AEs: n = 24, combination ivaltinostat + gemcitabine + erlotinib; for Anemia, Number of patients (%) / Anorexia, Number of patients (%) / Fatigue, Number of patients (%) / Febrile neutropenia, Number of patients (%) / Neutropenia, Number of patients (%) / Pneumonia, Number of patients (%) / Thrombocytopenia, Number of patients (%): treatment-related
How it was run: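 Patients on ivaltinostat 250 mg/m2 IV with gemcitabine 1000 mg/m2 IV (days 1, 8, 15) and erlotinib 100 mg/day orally, 28-day cycles. Vital signs, AEs, ADRs, serious AEs, ECG and clinical laboratory tests checked on days 1, 8 and 15 of each cycle. AEs graded by NCI CTCAE v4.0. Safety set: all patients given ≥1 dose.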

[2] = test system: patients with untreated locally advanced or metastatic PDAC; assay: Phase I 3 + 3 dose escalation; settings: Level III: ivaltinostat 312.5 mg/m^2 + gemcitabine + erlotinib; four patients
How it was run: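 3 + 3 escalation: ivaltinostat IV from 187.5 to 250 or 312.5 mg/m2, plus gemcitabine 1000 mg/m2 IV on days 1, 8, 15 and erlotinib 100 mg/day orally in 28-day cycles. DLT graded by NCI CTC v4.0: grade 4 neutropenia ≥6 days, grade 3/4 thrombocytopenia with bleeding, grade 3 neutropenia with fever >38.5°C, or drug-related nonhematologic grade 3/4 toxicity. MTD: ≤1 DLT per six-patient cohort.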

[3] = Pharmacokinetic analysis of ivaltinostat in the phase I study; settings: first day after single administration, mean
[4] = 24 subjects, ivaltinostat + gemcitabine + erlotinib

Compound: C#Cc1cccc(Nc2ncnc3cc(OCCOC)c(OCCOC)cc23)c1 [erlotinib, reference compound]
- patients with dose reduced due to occurrence of AEs [1]: no patient received a reduced dose

Compound: Nc1ccn([C@@H]2O[C@H](CO)[C@@H](O)C2(F)F)c(=O)n1 [gemcitabine, reference compound]
- patients with dose reduced due to occurrence of AEs [1]: 12.5%

Compound: CN(C)CCCNC(=O)/C(=C/CCCCC(=O)NO)COc1cccc2ccccc12 [ivaltinostat]
- dose-limiting toxicity (DLT) [2]: A DLT, febrile neutropenia grade 3
- Cmax ([3]; 187.5 mg/m^2 iv, n=3): 9553 ng/mL
- Terminal half-life ([3]; 187.5 mg/m^2 iv, n=3): 7.3 h
- Cmax ([3]; 250 mg/m^2 iv, n=3): 8062 ng/mL
- Terminal half-life ([3]; 250 mg/m^2 iv, n=3): 5.7 h
- Cmax ([3]; 312.5 mg/m^2 iv, n=4): 12 782 ng/mL
- Terminal half-life ([3]; 312.5 mg/m^2 iv, n=4): 6.6 h
- drop-out of the study due to intolerable AEs [1]: no cases
- subjects with ADRs of grade 3 or 4 severity ([1]; 15 of 24 subjects): 62.5%
- ADR: decreased appetite ([1]; 24 subjects): 11 events
- ADR: decreased platelet count ([1]; 24 subjects): 15 events
- ADR: nausea ([1]; 24 subjects): 10 events
- ADR: rash ([1]; 24 subjects): 11 events
- ADR: vomiting ([1]; 24 subjects): 10 events
- ADRs with grade 3 or 4 severity ([1]; 24 subjects): 26 events
- grade 5 (death) events ([1]; 24 subjects): no grade 5 (death) events
- AEs reported [1, 4]: 218 events
- adverse drug reactions (ADRs) [1, 4]: 114 events
- patients with dose reduced due to occurrence of AEs [1]: 12.5%
- treatment-related grade 3 or 4 anemia ([1]; n = 24, text): 16.7%
- treatment-related grade 3 or 4 neutropenia ([1]; n = 24, text): 33.3%
- treatment-related grade 3 or 4 thrombocytopenia ([1]; n = 24, text): 29.2%
- Anemia, Number of patients (%) ([1]; Grade 3 (n = 24)): 4 (16.7) patients (%)
- Anorexia, Number of patients (%) ([1]; Grade 3 (n = 24)): 2 (8.3) patients (%)
- Fatigue, Number of patients (%) ([1]; Grade 3 (n = 24)): 2 (8.3) patients (%)
- Febrile neutropenia, Number of patients (%) ([1]; Grade 3 (n = 24)): 2 (8.3) patients (%)
- Neutropenia, Number of patients (%) ([1]; Grade 3 (n = 24)): 3 (12.5) patients (%)
- Pneumonia, Number of patients (%) ([1]; Grade 3 (n = 24)): 0 patients (%)
- Thrombocytopenia, Number of patients (%) ([1]; Grade 3 (n = 24)): 4 (16.7) patients (%)
- Anemia, Number of patients (%) ([1]; Grade 4 (n = 24)): 0 patients (%)
- Anorexia, Number of patients (%) ([1]; Grade 4 (n = 24)): 0 patients (%)
- Fatigue, Number of patients (%) ([1]; Grade 4 (n = 24)): 0 patients (%)
- Febrile neutropenia, Number of patients (%) ([1]; Grade 4 (n = 24)): 0 patients (%)
- Neutropenia, Number of patients (%) ([1]; Grade 4 (n = 24)): 5 (20.8) patients (%)
- Pneumonia, Number of patients (%) ([1]; Grade 4 (n = 24)): 1 (4.2) patients (%)
- Thrombocytopenia, Number of patients (%) ([1]; Grade 4 (n = 24)): 3 (12.5) patients (%)
- Anemia, Number of patients (%) ([1]; Total grade 3 and 4 (n = 24)): 4 (16.7) patients (%)
- Anorexia, Number of patients (%) ([1]; Total grade 3 and 4 (n = 24)): 2 (8.3) patients (%)
- Fatigue, Number of patients (%) ([1]; Total grade 3 and 4 (n = 24)): 2 (8.3) patients (%)
- Febrile neutropenia, Number of patients (%) ([1]; Total grade 3 and 4 (n = 24)): 2 (8.3) patients (%)
- Neutropenia, Number of patients (%) ([1]; Total grade 3 and 4 (n = 24)): 8 (33.3) patients (%)
- Pneumonia, Number of patients (%) ([1]; Total grade 3 and 4 (n = 24)): 1 (4.2) patients (%)
- Thrombocytopenia, Number of patients (%) ([1]; Total grade 3 and 4 (n = 24)): 7 (29.2) patients (%)
